# Most compounds without a hit are left out; they make up all but 2.6% or so of the library.
# Platelet DG rel = platelet dense granule release activity. human platelet-rich plasma, SFLLRN dense granule ATP release, luminescence. inhibition, %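 (compounds screened at 7.5 µM in platelet-rich plasma)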. 300,000 compounds, 0.22% hits. AID 1663;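 active means mean replicate score, as percent of positive control, at or above 50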
# SENP1 FRET inh = blocks the human SENP1 SUMO protease catalytic domain; recombinant SENP1 catalytic domain, CyPet-SUMO1-YPet FRET cleavage; inhibition, % at 10 µM; 360,000 compounds, 0.21% hits; AID 624204;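 active means inhibition at least 30% at 10 µM, raw YFP signal under a set limit, fluorescence ratio 0.5 to 1.5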;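 further: 0% = enzyme with DMSO and 100% = no enzyme wells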
#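 system = hSENP1 catalytic domain, recombinant | reagent = SFCypet-SUMO1-SFYpet substrate at 25 nM | doses = one dose per compound, 10 µM, 0.5% DMSO | incubation = enzyme reaction for 50 min at room temperature, dark | measured by = FRET, CFP and YFP emission | controls = no-enzyme low, enzyme-DMSO high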
# SENP7 inh = SENP7 protease inhibition. inhibition, % at 5 µM. AID 434973. recombinant SENP7, Z-RLRGG-aminoluciferin luminescence, 40 min. 330,000 compounds, 1.5% hits;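 active means inhibition above about 50% at the single test dose, limit read from the data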;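 further: plate controls were DMSO with enzyme for no effect and no enzyme buffer wells for full effect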
# Target sequence (Q9BQF6 706-1050 limits assumed): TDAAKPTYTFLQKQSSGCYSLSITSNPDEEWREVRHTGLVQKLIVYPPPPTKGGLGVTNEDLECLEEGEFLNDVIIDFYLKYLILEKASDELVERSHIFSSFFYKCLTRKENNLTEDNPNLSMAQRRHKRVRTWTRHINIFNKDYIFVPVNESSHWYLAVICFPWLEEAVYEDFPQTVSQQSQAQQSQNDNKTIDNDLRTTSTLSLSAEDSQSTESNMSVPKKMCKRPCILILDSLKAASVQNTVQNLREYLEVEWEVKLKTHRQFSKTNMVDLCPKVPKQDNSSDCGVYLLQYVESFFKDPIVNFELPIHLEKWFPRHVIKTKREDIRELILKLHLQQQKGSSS
# SENP8 block-1 = blocks the human protease SENP8 | 330,000 compounds, 1.2% hits | Q96LD8 | purified SENP8, Z-RLRGG-aminoluciferin cleavage, luminescence | inhibition, % at 10 µM | AID 2540; in the data active means inhibition above about 50%
# SENP6 block = SENP6 protease inhibition | Q9GZR1 | Recombinant SENP6 catalytic domain, aminoluciferin luminescence | inhibition, % at 10 µM | 330,000 compounds, 1.8% hits;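 active means inhibition above about 50% at the single tested dose, limit read from the data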;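 further: plate controls were DMSO wells with enzyme for no effect and DMSO wells lacking enzyme for full effect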
# SENP8 block-2 = SENP8 (human) protease inhibition. recombinant SENP8, Nedd8 substrate fluorescence. Q96LD8. 360,000 compounds, 0.64% hits. inhibition, % at 20 µM. AID 602440; in the data active means inhibition mostly above about 40%, no sharp cut-off; inactive means mostly below about 27%
# SENP8 conf = human SENP8 inhibition, confirmed; shares compounds with SENP7 inh; Recombinant SENP8, Z-RLRGG-aminoluciferin luminescence, 60 min; inhibition, % at 12.5 µM; 6,200 compounds, 40% hits; AID 488912;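 active means mean inhibition across replicates above about 50%, limit read from the data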
# SENP6 conf = confirmation of human SENP6 protease inhibitors | shares compounds with SENP7 inh | recombinant SENP6, Z-RLRGG-aminoluciferin luminescence | inhibition, % at 12.5 µM | 6,200 compounds, 58% hits
# SENP7 conf = confirmation of human SENP7 protease inhibitors; shares compounds with SENP7 inh; AID 488917; 6,200 compounds, 69% hits; recombinant SENP7, Z-RLRGG-aminoluciferin luminescence, 40 min; inhibition, % at 12.5 µM
# Casp3 select = selectivity test for SENP inhibitors: human caspase-3 inhibition | shares compounds with SENP7 inh | purified caspase-3, Z-DEVD-aminoluciferin luminescence, 60 min | inhibition, % at 12.5 µM | 6,200 compounds, 60% hits;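 active means mean inhibition above about 50%, limit read from the data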;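 further: plate controls were enzyme with DMSO for no effect and wells without caspase-3 for full effect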
# Target sequence (P42574 28-227 limits assumed): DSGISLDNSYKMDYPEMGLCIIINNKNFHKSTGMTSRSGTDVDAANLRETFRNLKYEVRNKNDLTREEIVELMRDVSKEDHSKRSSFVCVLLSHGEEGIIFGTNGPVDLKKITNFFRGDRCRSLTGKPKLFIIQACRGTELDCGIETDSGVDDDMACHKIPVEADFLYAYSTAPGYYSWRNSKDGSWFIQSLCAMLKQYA
# Luc interf = luminescence interference (SENP counter-screen) | Pre-incubated SENP8/Z-RLRGG-aminoluciferin, luciferase luminescence interference | shares compounds with SENP7 inh | 6,200 compounds, 39% hits | inhibition, % at 12.5 µM | AID 488919;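 active means mean inhibition above about 50% when retested at one dose, limit read from the data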;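 further: plate controls were DMSO wells with completed reaction for no effect and substrate without enzyme for full effect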
# * marks the source's active call; other numbers are inactive results; . = not tested or not shown.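 How the source made its calls, unless noted: active means mean inhibition above about 50% in the one-dose retest (limit read from the data); inactive means the rest.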
SMILES,Platelet DG rel,SENP1 FRET inh,SENP7 inh,SENP8 block-1,SENP6 block,SENP8 block-2,SENP8 conf,SENP6 conf,SENP7 conf,Casp3 select,Luc interf
Cc1ccc(-c2nnc(-c3cccnc3)o2)cc1,16,-1,-11,-8,-22,-1,.,.,.,.,.
CCOc1ccc(NC(=O)c2ccccc2O)cc1,14,1,38,36,64*,5,55*,49,78*,64*,63*
O=C(CCCCl)Nc1nc(-c2ccc3c(c2)OCCO3)cs1,2,1,0,0,-38,9,.,.,.,.,.
CCNC(=O)Oc1ccc[nH]c1=O,-4,1,14,13,51*,16,-3,0,-6,4,3
COc1cccc(NC(=O)Nc2ccc3nsnc3c2)c1,1,2,-10,44,50*,-123,57*,52*,77*,38,54*
Cc1cc2cc(OCc3ccccc3)ccc2n1C,18,2,19,-32,50*,13,-4,-7,-6,0,0
Cc1nn(-c2ccccc2Cl)c(Cl)c1/C=N/Nc1nc2ccccc2s1,17,-4,81*,5,34,-45,-9,-4,-7,-4,6
Cc1ccc(C2=NNC(c3cccc(F)c3)S2)cc1 (stereo not drawn),-1,1,95*,87*,89*,-166,46,51*,45,51*,10
CCNc1nc(NC(C)(C)C)nc(N2CCCC2)n1,3,2,6,0,-29,28,.,.,.,.,.
O=C(CCCN1C(=O)/C(=C/c2ccc(F)cc2)SC1=S)NC1CCS(=O)(=O)C1 (stereo not drawn),-4,1,5,19,44,17,.,.,.,.,.
CN1CCC(NC(=O)c2cc(-c3cccc(Br)c3)nc3ccccc23)CC1,-15,1,-8,-2,-22,0,.,.,.,.,.
CC(=O)NCc1ccc(-c2nc3ccccc3s2)cc1,26,-9,72*,64*,80*,-100,1,59*,87*,77*,30
O=C(Nc1ccc2c(c1)OCCO2)c1ccc(Cl)c(Cl)c1,2,0,67*,59*,77*,16,53*,55*,93*,51*,26
C/C(=N/NC(=O)c1cccs1)c1c(C)[nH]n(-c2nc3ccccc3s2)c1=O,10,-26,99*,93*,97*,-372,90*,81*,94*,98*,66*
COCCNC(=O)/C(C#N)=C/c1cccs1,.,6,0,2,-10,14,.,.,.,.,.
COc1ccc(C(=O)c2nccc3cc(OC)c(OC)cc23)cc1OC,.,24,92*,95*,89*,65*,86*,92*,81*,49,2
CCOc1ccc2nc(NC(=O)Nc3cccs3)sc2c1,-10,1,40,57*,68*,-5,51*,61*,82*,32,38
Oc1ccc(C[C@H]2CNC(=S)N2C[C@H]2CCCN2C[C@H](Cc2ccccc2)N2C[C@H](Cc3ccccc3)N(CC3CCCCC3)C2=S)cc1,.,1,.,.,.,22,.,.,.,.,.
Cc1ccc(C(=O)O/N=C(\N)Cc2cccs2)c(Cl)c1,21,1,85*,70*,87*,0,84*,83*,95*,86*,84*
CCC(C(=O)Nc1c(C)cccc1C)n1c(-c2ccc(=O)[nH]c2)nc2ccccc21 (stereo not drawn),.,13,.,.,.,-70,.,.,.,.,.
COc1ccc(NC(=O)c2cc([N+](=O)[O-])ccc2N2CCCC2)cc1S(N)(=O)=O,.,-4,-4,-12,-11,28,.,.,.,.,.
O=C(Nc1cccc(Cl)c1)N1CCc2ccccc2C1,-1,2,49,35,51*,8,47,42,78*,43,31
O=C(Nc1nc2ccc(Cl)cc2s1)c1ccc(Br)o1,3,-7,59*,30,53*,-274,10,18,7,16,6
Fc1ccccc1-c1nc(-c2cnccc2C(F)(F)F)no1,8,0,4,-11,-10,-1,.,.,.,.,.
CCOc1ccc(N=Cc2c(O)cc(C)oc2=O)cc1,2,1,-17,-30,-18,-32,.,.,.,.,.
SMILES,Platelet DG rel,SENP1 FRET inh,SENP7 inh,SENP8 block-1,SENP6 block,SENP8 block-2,SENP8 conf,SENP6 conf,SENP7 conf,Casp3 select,Luc interf
O=C(Nc1nc2ccccc2[nH]1)Nc1ccccc1F,12,-2,40,39,60*,15,14,54*,38,31,5
Nc1nc2c(ncn2[C@@H]2O[C@H](CNS(=O)(=O)C3CC3)[C@@H](O)[C@H]2O)c(=O)[nH]1,.,0,.,.,.,19,.,.,.,.,.
CCc1cc(-c2ccc3c(c2)COc2c4ccccc4nn2-3)on1,29,-3,48,89*,81*,-428,4,89*,94*,70*,20
Cc1ccc(NC(=O)c2cnccn2)cc1,-1,1,21,10,14,12,.,.,.,.,.
O=c1c(-c2ccc3c(c2)OCCO3)coc2cc(O)cc(O)c12,3,-1,58*,50*,67*,32,76*,73*,89*,58*,70*
O=C(Cc1cc(=O)[nH][nH]1)N/N=C/c1c(F)cccc1Cl,3,-1,3,2,9,18,.,.,.,.,.
NC(=O)c1ccc(-c2noc(-c3cccc(Cl)c3)n2)cc1,.,0,58*,14,6,9,-14,-8,8,16,-2
CCOC(=O)c1c(-c2ccccc2)c[nH]c1C,.,4,.,.,.,0,.,.,.,.,.
CS(=O)(=O)c1ccc2sc(NC(=O)c3cc4ccccc4o3)nc2c1,1,1,28,46,77*,-415,-4,-6,0,38,23
COCC(C)NC(=O)c1noc2c1CCc1cc(OC)ccc1-2 (stereo not drawn),6,-1,52*,12,53*,2,36,14,74*,73*,60*
CCOC1=C2[C@H](c3ccccc3)N(S(=O)(=O)c3ccccc3)C[C@H]2n2c(=O)n(-c3ccccc3)c(=O)n2C1,.,1,.,.,.,6,.,.,.,.,.
CCOc1ccc(N(CC(=O)NCc2ccccc2OC)S(C)(=O)=O)cc1,0,0,6,1,10,12,.,.,.,.,.
Cc1ccc(NC(=O)CSc2ncn(-c3ccccc3)n2)cc1C,12,3,-6,-11,-31,17,.,.,.,.,.

# Assay outcomes: PubChem BioAssay, several laboratories
